Entries after “also recorded” stand apart in the source; their conditions may differ. Residues, ends and D or L forms follow the SMILES beside them. *: point of attachment. For = O=C*
Legend:
WT neutrophils = assay: Superoxide production, WT neutrophils; type: cell-based, mouse (C57BL/6)
How it was run: (§1)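 Bone-marrow neutrophils from age- and gender-matched mfpr1-/- and WT C57BL/6 mice (8–10 wk), 5 × 10^6 cells/ml in HBSS with 0.5% BSA. Preincubated 5 min at 37°C with isoluminol, 40 U/ml HRP and 5 μM cytochalasin B. Chemiluminescence: 5 min basal, then every minute for 15 min after agonist. SOD controls; 200 ng/ml PMA time course. Peptide responses as area under curve over first 10 min; two experiments in triplicate.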

mfpr1^-/- neutrophils [1] = assay: Superoxide production, mfpr1-/- neutrophils; type: cell-based, mouse (mfpr1^-/-)
How it was run: as §1

mouse neutrophils [2] = assay: Superoxide production, mouse bone marrow neutrophils; type: cell-based
How it was run: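 Isoluminol-enhanced chemiluminescence on mouse bone-marrow neutrophils at 5 × 10^6 cells/ml in HBSS with 0.5% BSA, preincubated 5 min at 37°C with isoluminol, 40 U/ml HRP and 5 μM cytochalasin B. Basal reading 5 min, then agonist at graded concentrations, read each minute for 15 min; SOD controls run in parallel. Cumulative superoxide taken as area under curve over first 5 min; two experiments in duplicate.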

mFPR1 [3] = target: T1, mFPR1 (Mus musculus, UniProt P33766); assay: Ca2+ mobilization in mFPR1-RBL cells; type: cell-based
T1 sequence (P33766 1-364): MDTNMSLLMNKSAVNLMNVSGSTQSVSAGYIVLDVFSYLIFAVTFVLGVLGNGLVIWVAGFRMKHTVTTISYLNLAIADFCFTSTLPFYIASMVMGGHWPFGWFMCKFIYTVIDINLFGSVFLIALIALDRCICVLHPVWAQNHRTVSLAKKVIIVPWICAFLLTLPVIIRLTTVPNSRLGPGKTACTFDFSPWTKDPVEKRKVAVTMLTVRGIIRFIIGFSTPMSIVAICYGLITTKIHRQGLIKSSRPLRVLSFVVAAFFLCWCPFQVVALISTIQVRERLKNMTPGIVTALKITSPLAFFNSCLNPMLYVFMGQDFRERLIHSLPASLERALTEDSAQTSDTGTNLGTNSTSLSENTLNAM

mouse neutrophils [4] = assay: Ex vivo chemotaxis; type: cell-based; conditions: CD1 mice, Transwell, 30 min, 37°C
How it was run: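 Bone marrow neutrophils from CD1 mice, purified on a Nycoprep/72% Percoll gradient after RBC lysis. Cells at 5 × 10^6 cells/ml in HBSS/0.5% BSA, prewarmed 20 min at 37°C. Agonist placed in BSA-precoated lower wells under 3 μm pore inserts, cells added on top. After 30 min at 37°C, cells in the bottom chamber were counted. Counts with ligand in both chambers were subtracted to remove chemokinesis.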

mouse neutrophils [5] = assay: Ca2+ mobilization, mouse bone marrow neutrophils; type: cell-based
mFPR1 [6] = target: T1, mFPR1; assay: ERK1/2 phosphorylation in mFPR1-RBL cells; type: cell-based; conditions: Western blot
How it was run: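 RBL-2H3 cells stably expressing mFPR1 (G418-selected; DMEM, 20% FBS, 250 μg/ml G418), with untransfected RBL cells as control. Cultured 24 h, serum-starved 4 h, then stimulated at graded concentrations for various times. Lysed in ice-cold SDS loading buffer, sonicated, boiled. Western blot for phospho-ERK1/2, with total ERK1/2 as loading control. Two independent experiments.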

[7] = test system: mock-transfected RBL cells; assay: ERK1/2 phosphorylation in mock-transfected RBL cells; type: cell-based, rat; conditions: at the concentrations tested (10 nM, 1 μM)
How it was run: (§2)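 Stably transfected or mock-transfected RBL-2H3 cells cultured 24 h, serum-starved 4 h, then stimulated over various time intervals. Stopped on ice in SDS-PAGE loading buffer, sonicated and boiled. Western blot with anti-phospho-ERK1/2 (1/1000), loading checked with anti-ERK1/2 (1/1000), HRP anti-rabbit secondary (1/3000). Two independent experiments.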

mFPR2 [8] = assay: ERK1/2 phosphorylation in mFPR2-RBL cells; type: cell-based, mouse; conditions: at the concentrations tested; data not shown
How it was run: as §2

mouse neutrophils [9] = assay: Degranulation; type: cell-based, mouse (C57BL/6)
How it was run: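 WT C57BL/6 and mfpr1-/- bone-marrow neutrophils preincubated with 10 μM cytochalasin B in HBSS, 20 mM HEPES (pH 7.4), 0.1% BSA: 15 min on ice, then 15 min at 37°C. Stimulated 10 min at 37°C, chilled and spun. Supernatant mixed 1:1 with 10 mM 4-methylumbelliferyl β-D-glucuronide (pH 4.0, 0.1% Triton X-100) 15 min at 37°C. Glycine/EDTA stop (pH 10.4); fluorescence 365/460 nm, as % of lysate total.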

mfpr1^-/- neutrophils [10] = assay: Degranulation; type: cell-based, mouse (mfpr1^-/-); conditions: KO
How it was run: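 Bone marrow neutrophils from 8-10 wk mfpr1-/- mice (C57BL/6 background) and matched WT mice. Cells preincubated with 10 μM cytochalasin B in HBSS, 20 mM HEPES pH 7.4, 0.1% BSA, 15 min on ice then 15 min at 37°C. Stimulated 10 min at 37°C, then chilled. Supernatant reacted with 4-methylumbelliferyl β-D-glucuronide (pH 4.0), 15 min at 37°C. Fluorescence read at 365/460 nm. Release expressed as % of total from Triton X-100 lysate.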

mFPR1 [11] = target: T1, mFPR1; conditions: cited from earlier work
mouse neutrophils [12] = conditions: cited from earlier work
mFPR1 [13] = target: T1, mFPR1; conditions: cited from earlier work; remark: listed apart in the source
mouse neutrophils [14] = conditions: mice; cited from earlier work
human neutrophils = conditions: cited from earlier work
[15] = test system: human formyl peptide receptor (FPR) 1; conditions: cited from earlier work
FPRL1 = conditions: b40: fMIVIL ref 22; b3: fMLF ref 16; cited from earlier work
mFPR2 [16] = conditions: vs mFPR1; cited from earlier work
neutrophils from cow = conditions: cited from earlier work
neutrophils from pig = conditions: cited from earlier work
neutrophils from dog = conditions: cited from earlier work
neutrophils from cat = conditions: cited from earlier work
[17] = test system: neutrophils from mfpr1-deficient mice; conditions: ex vivo; cited from earlier work

For `CCCCCCCCCCCCCC(=O)O[C@@H]1[C@@H](C)[C@@]2(O)[C@@H](C=C(CO)C[C@]3(O)C(=O)C(C)=C[C@@H]23)[C@@H]2C(C)(C)[C@]12OC(C)=O` [phorbol ester, phorbol myristate ester], the “superoxide production on phorbol ester stimulation, WT neutrophils” value (WT neutrophils; 200 ng/ml phorbol myristate ester, WT compared with KO) was “responded similarly” and the “superoxide production on phorbol ester stimulation, mfpr1-/- neutrophils” value (mfpr1^-/- neutrophils [1]; 200 ng/ml phorbol myristate ester, KO compared with WT) was “responded similarly”.
In the case of Superoxide dismutase, the “effect on detection of superoxide” value (mouse neutrophils [2]; SOD, 250 units, added 10 min before stimulation with 1 μM peptide) is reported as “effectively inhibited the detection of superoxide”.
Compound `CC[C@H](C)[C@H](NC(=O)[C@H](CCSC)NC=O)C(=O)N[C@@H](Cc1ccccc1)C(=O)N[C@@H](CC(C)C)C(=O)O` [fMIFL, N-formyl-Met-Ile-Phe-Leu] (For-MIFL-OH) has an EC50 (mFPR1 [3]) of 10 nM.
In the case of `CC[C@H](C)[C@H](NC(=O)[C@H](CCSC)NC=O)C(=O)N[C@H](C(=O)N[C@H](C(=O)N[C@@H](CC(C)C)C(=O)O)[C@@H](C)CC)C(C)C` [fMIVIL, N-formyl-Met-Ile-Val-Ile-Leu] (For-MIVIL-OH), the EC50 (mFPR1 [3]) is reported as 10 nM.
For N-formyl-Met-Leu-Phe [fMLF], the “neutrophil migration at 100 nM” value (mouse neutrophils [4]) was “did not stimulate significant neutrophil migration”, the “Ca2+ mobilization at 10 nM” value (mouse neutrophils [5]; 10 nM, FLIPR dye) was “but not fMLF” and the “lowest concentration with evident Ca2+ mobilization” value (mouse neutrophils [5]; not evident below 100 nM) was ≥ 100 nM. The “superoxide production at 5 μM relative to fMIVIL and fMIFL” value (mouse neutrophils [2]; 5 μM) was “about one-half”, the “threshold concentration for superoxide generation” value (mouse neutrophils [2]; isoluminol chemiluminescence, 37°C) was “above 1 μM” and the “concentration inducing Ca2+ flux” value (mFPR1 [3]; mFPR1-RBL) was “above 1 μM”. For the same compound, the “ERK1/2 phosphorylation at 10 nM” value (mFPR1 [6]; 10 nM) was “but not at 10 nM”, the “ERK1/2 phosphorylation at 1 μM” value (mFPR1 [6]; 1 μM) was “could induce ERK1/2 phosphorylation” and the “ERK1/2 phosphorylation in mock-transfected RBL cells” value [7] was “none of the peptides was able to induce detectable phosphorylation”. The “ERK1/2 phosphorylation in mFPR2-RBL cells” value (mFPR2 [8]) was “none of the peptides was able to induce detectable phosphorylation”, the “superoxide production, WT neutrophils” value (WT neutrophils; C57BL/6 WT) was “less potent” and the “superoxide production, mfpr1-/- neutrophils” value (mfpr1^-/- neutrophils [1]; mfpr1^-/-) was “very little superoxide was generated”. The “β-glucuronidase release, percent of cell-associated enzyme” value (mouse neutrophils [9]; 10 μM (maximal concentration used), WT neutrophils) was 5%, the “β-glucuronidase release relative to maximal release by fMIVIL and fMIFL” value (mouse neutrophils [9]; 10 μM fMLF) was “about one-half” and the “lowest concentration with significant β-glucuronidase release” value (mouse neutrophils [9]; WT neutrophils, not significant below 1 μM) was ≥ 1 µM. For the same compound, the “β-glucuronidase release at 100 nM, mfpr1-/- neutrophils” value (mfpr1^-/- neutrophils [10]; 100 nM) was “none of the three peptides was able to induce β-glucuronidase release”, the “β-glucuronidase release above 1 μM, mfpr1-/- neutrophils” value (mfpr1^-/- neutrophils [10]; peptide concentrations above 1 μM) was “only a small amount of enzyme was released” and the “ERK1/2 phosphorylation at 50 nM” value (mFPR1 [11]) was “but not fMLF”. The “potency loss on mouse neutrophils vs human neutrophils” value (mouse neutrophils [12]; less potent for mouse than for human neutrophils) was 100 -fold, the “concentration required for mouse neutrophil activation” value (mouse neutrophils [12]; mouse neutrophils, ref 17 (ref 17, 20)) was “requiring micromolar concentrations for cell activation; also recorded: requires micromolar concentrations; also recorded: micromolar concentration range” and the “agonist concentration required for calcium mobilization” value (mFPR1 [13]) was ≥ 100 nM. The “fMLF concentration required for degranulation and superoxide production” value (mouse neutrophils [14]) was 5 to 10 µM, the “ERK1/2 phosphorylation in human neutrophils” value (human neutrophils) was “rapid phosphorylation of the MAPKs ERK1/2” and the “concentration inducing bactericidal functions in human neutrophils” value (human neutrophils; human neutrophils) was “nanomolar concentrations”. For the same compound, the “agonist activity at human FPR1” value [15] was “potent agonist”, the “affinity/response at FPRL1” value (FPRL1) was “low affinities; also recorded: low-affinity receptor for fMLF” and the “response of mFPR2 to fMLF” value (mFPR2 [16]) was “responds even more weakly”. For the same compound, the “response of cow neutrophils” value (neutrophils from cow) was “do not respond”, the “response of pig neutrophils” value (neutrophils from pig) was “do not respond” and the “response of dog neutrophils” value (neutrophils from dog) was “do not respond”. The “response of cat neutrophils” value (neutrophils from cat) was “do not respond” and the “responsiveness of mfpr1-deficient neutrophils to fMLF” value [17] was “decreased responsiveness”.
